Assay outcomes: PubChem, The Scripps Research Institute Molecular Screening Center
Hits are enriched below; roughly 2.5% of the tested compounds scored in any of these assays.
PAD4 FP inh: human PAD4 inhibitors, primary screen, biochemical, fluorescence polarization, 1536-well format; Protein-arginine deiminase type-4 (Homo sapiens), Q9UM07; recombinant PAD4, RCA probe fluorescence polarization; inhibition, % at 6.36 µM; actives 0.41% (n = 330,000); AID 485272, 2010;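 active = percent inhibition above a cutoff equal to the mean of all tested compounds plus 3 SD, cut at about 15% in these data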
PRMT1 inh: PRMT1 methyltransferase inhibitors, primary screen, biochemical, fluorescence polarization; inhibition, % at 2.79 µM; actives 1.3% (n = 370,000); recombinant PRMT1, activity-based probe fluorescence polarization;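 active = inhibition above about 21% made by adding two undisclosed values, limit read from the data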
GSTO1 inh: inhibitors of recombinant GSTO1, primary screen, counter-screen for RBBP9 inhibitor project, biochemical, fluorescence polarization; activity-based probe fluorescence polarization; inhibition, % at 5.96 µM; actives 1.1% (n = 300,000); AID 1974, 2009;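 active = inhibition above the campaign mean inhibition plus 3 SD, cut at about 35% in these data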
Target sequence (P78417 whole entry, looked up): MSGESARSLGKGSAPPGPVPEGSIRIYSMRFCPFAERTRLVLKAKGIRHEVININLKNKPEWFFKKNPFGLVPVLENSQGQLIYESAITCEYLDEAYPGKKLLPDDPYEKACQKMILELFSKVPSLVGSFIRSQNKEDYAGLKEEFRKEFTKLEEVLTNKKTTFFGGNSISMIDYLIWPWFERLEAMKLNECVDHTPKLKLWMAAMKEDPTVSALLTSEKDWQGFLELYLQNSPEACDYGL
TDP2 absorb: human TDP2 enzyme inhibitors, primary screen, biochemical, epi absorbance, recombinant enzyme; Tyrosyl-DNA phosphodiesterase 2 (Homo sapiens), O95551; T5PNP hydrolysis, p-nitrophenol absorbance 415 nm; inhibition, % at 12.8 µM; actives 0.34% (n = 370,000);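 active = inhibition above the mean of all tested compounds plus 3 SD, set per campaign, cut at about 25% in these data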
Target sequence (O95551 whole entry, looked up): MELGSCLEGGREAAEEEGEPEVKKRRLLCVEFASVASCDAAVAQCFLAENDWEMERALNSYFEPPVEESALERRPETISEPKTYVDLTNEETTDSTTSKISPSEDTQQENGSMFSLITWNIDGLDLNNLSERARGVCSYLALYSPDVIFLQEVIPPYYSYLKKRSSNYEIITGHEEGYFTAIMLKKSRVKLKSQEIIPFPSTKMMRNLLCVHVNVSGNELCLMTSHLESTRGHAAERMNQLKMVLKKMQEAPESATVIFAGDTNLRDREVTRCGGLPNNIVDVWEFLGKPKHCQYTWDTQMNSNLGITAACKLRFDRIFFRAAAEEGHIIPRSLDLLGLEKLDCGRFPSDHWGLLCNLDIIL
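Test system: Human TDP2 enzyme | Reagent: 5 mM T5PNP | Compound dosing: 12.8 µM single point, 1% DMSO | Incubation: Enzyme reaction with compound for 2 h at 37 °C | Technique: p-Nitrophenol epi absorbance | Read-out: % inhibition relative to enzyme-containing and enzyme-free wells | Benchmarks: High control without enzyme, low control DMSO plus TDP2 | Replicates: Singlicate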
eLon inh: inhibitors of E. coli Lon protease, primary screen, biochemical, fluorescence polarization. P0A9M0. purified E. coli Lon protease. inhibition, % at 7.94 µM. actives 0.42% (n = 360,000); in the data active = inhibition above about 13%, passing the limit was not always enough
PAD4 confirm: human PAD4 inhibitors, confirmation, biochemical, fluorescence polarization | inhibition, % at 6.36 µM | shares compounds with PAD4 FP inh | actives 28% (n = 1,200) | recombinant PAD4, RCA probe fluorescence polarization | AID 488796, 2010;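 active = mean inhibition across replicates above the hit cutoff set by the earlier primary screen, cut at about 15% in these data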;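 also: inhibitors block active-site labeling by the probe so polarization falls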
Each line names hits and unclear results; the compound was inactive in the other large screens (follow-up assays come after a bar, where shown).

COc1ccc(C2C(C#N)=C(N)N(N(C)C)C3=C2C(=O)CCC3)cc1 (stereo unspecified)	PAD4 FP inh 90 | PAD4 confirm inactive
O=C1NC2=C(C(=O)CCC2)C(c2ccccc2Cl)N1 (stereo unspecified)	none
O=S(=O)(c1ccccc1)c1nc(-c2ccccc2)oc1NCc1cccnc1	none
O=C(Nc1ccccc1)OCCN1CCCC12CCC(c1ccccc1)CC2 (stereo unspecified)	none (no result: PAD4 FP inh, GSTO1 inh, eLon inh)
COc1ccc(N2C(=O)CC(N3CCN(c4ccc(S(=O)(=O)N5CCCC5)cc4)CC3)C2=O)cc1 (stereo unspecified)	none
COC(=O)N1C[C@H](OC)[C@H]2C[C@@H]1c1ccccc1O2	none (no result: PAD4 FP inh, GSTO1 inh, eLon inh)
CC(=O)Nc1ccc(N/C(C)=C/C(=O)c2cccnc2)cc1	PAD4 FP inh 22 | PAD4 confirm inactive
Cc1cc(=O)oc2cc(NC(=O)c3cccc(S(C)(=O)=O)c3)ccc12	PAD4 FP inh 19 | PAD4 confirm 20
COc1ccc(N2C(=O)CC(Nc3ccc(C)cc3)C2=O)cc1 (stereo unspecified)	none
O=C(CCCC(=O)N/N=C\c1ccccn1)N/N=C\c1ccccn1	none
CN(C)c1ccc(NC(=O)CSCc2nc3c(nnn3Cc3ccc(F)cc3)c(=O)[nH]2)cc1	none (no result: PRMT1 inh, TDP2 absorb)
CCCCC1O[C@@H](C)[C@@H]2CN3CCc4c([nH]c5ccccc45)[C@@H]3C[C@@H]2N1C (stereo partly specified)	none (no result: PAD4 FP inh, GSTO1 inh, eLon inh)
CCC(=O)Nc1ccc(SC#N)cc1C	PAD4 FP inh 40.3 | PAD4 confirm 42.2
COCCn1c(=S)[nH]c2cc(OC)c(OC)cc2c1=O	PAD4 FP inh 43 | PAD4 confirm inactive
CCC(=O)c1ccc(OCC(=O)OCC(=O)N(CCC#N)c2ccc3c(c2)OCCO3)cc1	none (no result: GSTO1 inh)
CCCCCC[C@H](CC)CN(C(=O)Oc1ccccc1)c1ccccc1	none (no result: PAD4 FP inh, GSTO1 inh, eLon inh)
CCOc1ccc2[nH]c(SCC(=O)OC)c([N+](=O)[O-])c2c1	PAD4 FP inh 34.7 | PAD4 confirm 38.1
N#CC1=C(N)Oc2n[nH]c(-c3cccs3)c2C1c1ccsc1 (stereo unspecified)	PAD4 FP inh 17 | PAD4 confirm inactive
CCC1OC2(C)OC(=N)C1(C#N)C(C#N)(C#N)C2c1ccccc1 (stereo unspecified)	PAD4 FP inh 15 | PAD4 confirm inactive
O=C(CN1CCCc2ccccc21)NC(=O)NCc1ccccc1	none
Cc1cc(OC(=O)N2CCOCC2)cc(C)c1Cl	none
COc1ccc(OC)c(CCNC(=O)c2ccc3c(c2)N(Cc2ccc(F)cc2)CCS3)c1	none (no result: PRMT1 inh, TDP2 absorb)
c1ccc(C[n+]2csc3ccccc32)cc1	PAD4 FP inh 23.4, PRMT1 inh 84.1 | PAD4 confirm 33.9
O=C(O)CSCC(=O)Nc1ccc(-c2nc3ccccc3s2)cc1	PAD4 FP inh 30, PRMT1 inh 36 | PAD4 confirm 31
CCCCn1c(N)c(N(CCOC)C(=O)c2cc(-c3ccco3)nc3ccccc23)c(=O)[nH]c1=O	none
CC(=O)SCC(=O)N=c1sc2cc(F)ccc2n1C	PAD4 FP inh 20 | PAD4 confirm 19
Cc1[nH]c(=S)c(C#N)c(-c2ccco2)c1C(=O)N(C)C	PAD4 FP inh 19, PRMT1 inh 31 | PAD4 confirm inactive
C/C=C\C=C/C(=O)Nc1cccc(C2=NOC3(C2)C[C@@H](C(N)=O)N(C(=O)/C=C/C=C\C)C3)c1 (stereo partly specified)	none (no result: PRMT1 inh, TDP2 absorb)
O=C(c1c(F)cccc1F)N1CCC(Oc2cccnc2)CC1	none (no result: PAD4 FP inh, GSTO1 inh, eLon inh)
CC(=O)N1CCc2cc(S(=O)(=O)NC3CCN(C(=O)OCc4ccccc4)CC3)ccc21	none (no result: PAD4 FP inh, GSTO1 inh, eLon inh)
Cc1ccc(COC(=O)c2nn(C)c(=O)c3ccccc23)cc1	PAD4 FP inh 25.3 | PAD4 confirm inactive
O=C(Nc1ccccc1)C(=O)Nc1cccnc1	PAD4 FP inh 18 | PAD4 confirm inactive
COc1ccc(C2CC(c3cccs3)=Nc3ccccc3S2)cc1 (stereo unspecified)	PAD4 FP inh 21, PRMT1 inh 83 | PAD4 confirm inactive
O=C1CSC2(C(=O)N3CCCc4cccc2c43)N1c1cccc(C(F)(F)F)c1 (stereo unspecified)	PAD4 FP inh 18 (no result: PRMT1 inh, TDP2 absorb) | PAD4 confirm inactive
C[C@H]1C2CC(OC(=O)Nc3ccc(F)cc3)C(C2)[C@H]2CCCCN21 (stereo partly specified)	none (no result: PAD4 FP inh, GSTO1 inh, eLon inh)
Cc1cccc(NC(=O)C(CC(C)C)NC(=O)C2CCC(C)CC2)n1 (stereo unspecified)	PAD4 FP inh 20 | PAD4 confirm inactive
COc1ccc2c(c1)oc(=O)c1ccccc12	PAD4 FP inh 15 | PAD4 confirm 23
CC(=O)Nc1c2c3c(cccc3n(C)c1=O)C(=O)c1ccccc1-2	PAD4 FP inh 65.4 | PAD4 confirm 30.7
Nc1[nH]c(C(=O)c2ccccc2)c(-c2ccc(Cl)cc2Cl)c1C(=O)NCCC1=CCCCC1	none (no result: PAD4 FP inh, GSTO1 inh, eLon inh)
O=S1(=O)CC(N2CCCCC2)CN1Cc1cn(Cc2ccc(C(F)(F)F)cc2)nn1 (stereo unspecified)	none (no result: PAD4 FP inh, GSTO1 inh)
COc1ccc(C(=O)OCCN2CCN(C3CN(Cc4cn(Cc5cccc(C)c5)nn4)S(=O)(=O)C3)CC2)cc1OC (stereo unspecified)	none (no result: PAD4 FP inh, GSTO1 inh, eLon inh)
O=C1c2ccccc2C(=O)C12OC2c1ccc(Cl)cc1Cl (stereo unspecified)	PAD4 FP inh 36 | PAD4 confirm 40
COc1ccc(C(=O)Oc2ccc3oc(=O)sc3c2)cc1	PAD4 FP inh 48.2, PRMT1 inh 75.7 | PAD4 confirm inactive
Cn1c(=O)c(Nc2ccc(Cl)cc2)c2c3c(cccc31)C(=O)c1ccccc1-2	PAD4 FP inh 33.0, PRMT1 inh 92.6 (no result: eLon inh) | PAD4 confirm 49.9
CCOCCCNC(=S)N(CCO)Cc1cc2cc3c(cc2[nH]c1=O)OCCO3	PAD4 FP inh 23 | PAD4 confirm inactive
CN(C)CCCNc1cc(O)c2ncccc2c1	PAD4 FP inh 15.7 (no result: GSTO1 inh) | PAD4 confirm inactive
O=C(CSc1ccccn1)Nc1nonc1[N+](=O)[O-]	PAD4 FP inh 18.6, PRMT1 inh 29.4 | PAD4 confirm inactive
CCCCNC(=O)O[C@H]1CC[C@@]23CCCN2C(=O)CCC[C@H]3C1	none (no result: PAD4 FP inh, GSTO1 inh, eLon inh)
CCC(=O)Nc1nc(C)c(Oc2ccccc2)c(=O)[nH]1	none
O=C(NCC1COc2ccccc2O1)c1ccc(NC(=O)c2cccc(F)c2F)cc1 (stereo unspecified)	none (no result: PAD4 FP inh, GSTO1 inh, eLon inh)
N#CCN(CC#N)C(=O)C1c2ccccc2Oc2ccccc21	PAD4 FP inh 55.6 | PAD4 confirm inactive
O=C(Nc1ccc(Cl)c(Cl)c1)C1CCCN(c2nnc(-n3cccc3)s2)C1 (stereo unspecified)	none (no result: PAD4 FP inh, GSTO1 inh, eLon inh)
CC(=O)Nc1cc2c(c(Cl)c1Cl)-c1ccccc1C2=O	none (no result: PAD4 FP inh, GSTO1 inh)
O/N=C1\CCC\C1=C/c1ccco1	none
